# Measurements taken from PubChem BioAssay.
# Active and inactive are the calls of the source.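 How the source made its calls, unless noted: active means viability at or under a set limit in both replicates, limit being median viability minus 3 SD (cut at about 48% in these data, passing the limit was not always enough); inconclusive means at or under the limit in just one replicate; inactive means at or above the limit in both replicates.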
# Assays:
# [1] = Her2 expression decrease, cell viability multiplex – SKBR3 breast tumor cells, AlphaScreen, ATP viability, primary screen (AID 461;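 active means Her2 level under about 52% in both replicate screens, with viability over 70% of control, limit read from the data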;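 on Her2 level: lower value means less Her2 protein in the cells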;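 on viability: percent of carrier control wells set as 100% viability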); details: SKBR3 Her2 protein level, 18-24 h, measured here: SKBR3 viability, ATP luminescence, at 10 µM
# [2] = target: Receptor tyrosine-protein kinase erbB-2 (Homo sapiens) (UniProt P04626); assay: as above; details: 18-24 h, at 10 µM, stronger effect = lower value
# Sequence of Receptor tyrosine-protein kinase erbB-2 (Homo sapiens) (P04626 whole entry, looked up): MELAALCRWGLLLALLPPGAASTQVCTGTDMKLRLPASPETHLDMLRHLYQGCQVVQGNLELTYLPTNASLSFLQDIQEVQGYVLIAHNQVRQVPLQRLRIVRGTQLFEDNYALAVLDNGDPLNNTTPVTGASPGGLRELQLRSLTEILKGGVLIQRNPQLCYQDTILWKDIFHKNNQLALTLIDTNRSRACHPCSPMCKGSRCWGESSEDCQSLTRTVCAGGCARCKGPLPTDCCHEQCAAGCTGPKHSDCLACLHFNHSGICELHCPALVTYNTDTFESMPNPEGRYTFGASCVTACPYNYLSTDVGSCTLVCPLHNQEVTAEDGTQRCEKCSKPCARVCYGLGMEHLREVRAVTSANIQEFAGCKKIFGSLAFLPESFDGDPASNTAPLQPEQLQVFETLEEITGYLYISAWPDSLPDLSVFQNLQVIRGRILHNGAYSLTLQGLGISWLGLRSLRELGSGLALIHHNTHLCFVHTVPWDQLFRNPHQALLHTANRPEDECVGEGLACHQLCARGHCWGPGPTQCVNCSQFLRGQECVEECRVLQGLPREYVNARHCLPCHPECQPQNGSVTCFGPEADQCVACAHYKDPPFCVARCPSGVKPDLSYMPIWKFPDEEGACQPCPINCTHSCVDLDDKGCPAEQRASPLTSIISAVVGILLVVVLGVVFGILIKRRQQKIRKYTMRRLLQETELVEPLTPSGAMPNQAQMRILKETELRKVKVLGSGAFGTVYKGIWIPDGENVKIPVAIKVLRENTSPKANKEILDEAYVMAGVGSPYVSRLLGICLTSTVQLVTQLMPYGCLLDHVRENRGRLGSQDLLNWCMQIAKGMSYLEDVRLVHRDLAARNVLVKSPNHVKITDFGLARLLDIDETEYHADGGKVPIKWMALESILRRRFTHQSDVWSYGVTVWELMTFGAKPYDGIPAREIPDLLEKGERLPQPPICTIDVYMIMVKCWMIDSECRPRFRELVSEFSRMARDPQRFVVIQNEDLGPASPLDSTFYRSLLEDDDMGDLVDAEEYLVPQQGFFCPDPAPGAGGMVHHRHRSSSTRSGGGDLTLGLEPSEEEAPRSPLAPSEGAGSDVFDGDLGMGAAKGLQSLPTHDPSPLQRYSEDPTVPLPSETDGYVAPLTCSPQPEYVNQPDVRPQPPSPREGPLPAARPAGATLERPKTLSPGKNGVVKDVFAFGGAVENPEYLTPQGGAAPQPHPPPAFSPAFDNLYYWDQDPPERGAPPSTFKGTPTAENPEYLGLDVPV
# [3] = reduced viability of SK-BR-3 breast cancer cells – cell-based, 24 h, human, pilot screen (AID 572;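 active means viability at or below 10% of carrier control in both of two separate runs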;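 further: compound exposure lasted between 18 and 24 h rather than exactly 24 h; 100% = carrier-treated control wells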); details: SK-BR-3 viability, CellTiter-Glo luminescence, at 10 µM, stronger effect = lower value
# [4] = HUVEC growth inhibition – cell-based, human, primary screen (AID 575;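 active means viability at or below 30% in both replicate assays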;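 further: 100% = median of untreated cell wells with 0.1% DMSO on each plate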); details: HUVEC proliferation, CellTiter-Glo luminescence, 72 h; at 10 µM; stronger effect = lower value
# Method in brief: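 Test system: HUVEC primary cells. Quantity: 1250 endothelial cells in each well. Dosing: single-point 10 µM, DMSO 0.1% final. Incubation: 72 h treatment at 37 °C. Measured by: CTG luminescence. Control set: DMSO cell controls and MePR drug controls. Plate: collagen-coated 384-well format.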
# [5] = H69AR cell proliferation blockers – human, duplicate replicates, primary screen (AID 580); details: H69AR lung tumor cells viability, ATP luminescence, 72 h; at 10 µM; stronger effect = lower value;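 further: 100% = mean luminescence of untreated wells and 0% = no signal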
# [6] = MRP1 drug-resistance reversers in H69AR cells – cell-based, doxorubicin co-treatment, pilot screen (AID 601;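 active means viability loss from added drug above about 55%, and viability with drug at most 40%, in both replicates, limit read from the data, passing the limit was not always enough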); details: CellTiter-Glo, 72 h, at 10 µM; for differential viability (reversal): stronger effect = higher value
# [7] = yeast transport mutant growth inhibition pilot in 384-well plates, post-Golgi transport modulator project (AID 636; in the data active means inhibition above about 31%); details: absorbance 615 nm, about 18 h, stronger effect = higher value
# [8] = growth suppression of yeast trafficking mutant, preliminary HTS, modulators of trafficking downstream of Golgi apparatus project, 1536-format plate, OD 615 nm (AID 637; in the data active means inhibition above about 30%); details: yeast transport mutant growth, absorbance 615 nm, 18 h; stronger effect = higher value
# [9] = H69AR cells + 2 uM doxorubicin, measured here: viability with 2 uM doxorubicin, stronger effect = lower value
# [10] = H69AR cells, compound alone cytotoxicity
SMILES,viability [1],Her2 level [2],viability [3],viability [4],viability [5],differential viability (reversal) ([6]; H69AR cells + 2 uM doxorubicin),"viability [6, 9]","viability [6, 10]",inhibition [7],inhibition [8]
Cc1nnc(SCC2=C(C(=O)O)N3C(=O)[C@@H](NC(=O)Cn4cnnn4)[C@H]3SC2)s1,88.5%,99.5% (inactive),88.5% (inactive),105% (inactive),101% (inactive),1.93% (inactive),98.7%,101%,,
CC(=O)OCC(=O)[C@@]1(O)CC[C@H]2[C@@H]3CCC4=CC(=O)C=C[C@]4(C)[C@@]3(Cl)[C@@H](Cl)C[C@@]21C,114%,116% (inactive),114% (inactive),98.5% (inactive),97.4% (inactive),-13% (inactive),110%,97.4%,,
CC(=O)OCC(=O)[C@@]12OC3(CCCC3)O[C@@H]1C[C@H]1[C@@H]3CCC4=CC(=O)C=C[C@]4(C)[C@@]3(F)[C@@H](O)C[C@@]12C,132%,91.5% (inactive),132% (inactive),86.6% (inactive),83.1% (inactive),2.75% (inactive),80.3%,83.1%,,
CCC(=O)O[C@@H]1CC(=O)O[C@H](C)CC=CC=C[C@@H](O)[C@H](C)C[C@H](CC=O)[C@H](O[C@H]2O[C@H](C)[C@@H](O[C@H]3C[C@@](C)(O)[C@@H](OC(=O)CC)[C@H](C)O3)[C@H](N(C)C)[C@H]2O)[C@H]1OC,93.5%,126% (inactive),93.5% (inactive),109% (inactive),95.3% (inactive),-4.97% (inactive),100%,95.3%,,
Cc1onc(-c2ccccc2)c1C(=O)N[C@@H]1C(=O)N2[C@@H]1SC(C)(C)[C@@H]2C(=O)O,108%,100% (inactive),108% (inactive),91.1% (inactive),101% (inactive),0% (inactive),101%,101%,,
Nc1nnc(-c2cccc(Cl)c2Cl)c(N)n1,109%,124% (inactive),109% (inactive),103% (inactive),97.1% (inactive),3.66% (inactive),93.4%,97.1%,,
CCCC(=O)Nc1ncnc2c1ncn2[C@@H]1O[C@@H]2COP(=O)(O)O[C@H]2[C@H]1OC(=O)CCC,102%,104% (inactive),102% (inactive),109% (inactive),104% (inactive),13.3% (inactive),90.8%,104%,,
CC(C)C[C@H](NC(=O)[C@@H]1O[C@H]1C(=O)O)C(=O)NCCCCN=C(N)N,100%,104% (inactive),100% (inactive),86% (inactive),100% (inactive),-2.29% (inactive),103%,100%,,
O=C1CC(Cc2ccccc2)C(=O)N1CCCn1ccnc1 (centres undefined),101%,102% (inactive),101% (inactive),103% (inactive),92.2% (inactive),8.18% (inactive),84%,92.2%,-3.85% (inactive),-0.5% (inactive)
CCCN1CCN(CCCNC(=O)Cn2nc(-c3ccc(Cl)cc3)ccc2=O)CC1,86%,93.5% (inactive),86% (inactive),104% (inactive),101% (inactive),10.3% (inactive),90.6%,101%,-2.76% (inactive),2.42% (inactive)
CCCCOc1ccc(OCCCN2CCOCC2)cc1,96.5%,108% (inactive),96.5% (inactive),91.7% (inactive),103% (inactive),7.79% (inactive),95.2%,103%,,
Cc1cc(N2C(=O)C3C4C=CC(C4)C3C2=O)ccc1Br (centres undefined),107%,99.5% (inactive),107% (inactive),87.8% (inactive),101% (inactive),11.6% (inactive),89.3%,101%,-6.58% (inactive),-5.4% (inactive)
COc1ccc2[nH]c(=O)c(CN(C(=O)c3ccncc3)C(C)C)cc2c1,96%,108% (inactive),96% (inactive),113% (inactive),98.5% (inactive),4.29% (inactive),94.2%,98.5%,-3.12% (inactive),4% (inactive)
CN(CCO)CC(O)Cn1cnc2c1c(=O)n(C)c(=O)n2C (centres undefined) (tested in a mixture with another compound),87%,88.5% (inactive),87% (inactive),94.1% (inactive),83.6% (inactive),-2.31% (inactive),85.9%,83.6%,,
CCOC(=O)CCC(=O)O[C@H]1[C@H](O[C@@H]2[C@@H](C)[C@H](O[C@H]3C[C@@](C)(OC)[C@@H](O)[C@H](C)O3)[C@@H](C)C(=O)O[C@H](CC)[C@@](C)(O)[C@H](O)[C@@H](C)C(=O)[C@H](C)C[C@@]2(C)O)O[C@H](C)C[C@@H]1N(C)C,97%,98% (inactive),97% (inactive),79.6% (inactive),89.8% (inactive),-0.63% (inactive),90.4%,89.8%,,
Cc1ccccc1C(OCCN(C)C)c1ccccc1 (centres undefined),93%,86% (inactive),93% (inactive),98.9% (inactive),91.3% (inactive),10.8% (inactive),80.5%,91.3%,,
Cc1ncc([N+](=O)[O-])n1CCO,99.5%,108% (inactive),99.5% (inactive),103% (inactive),105% (inactive),8.66% (inactive),96.7%,105%,,
NC(Cc1ccc(Oc2ccc(O)cc2)cc1)C(=O)O (centres undefined),92.5%,97% (inactive),92.5% (inactive),107% (inactive),80.8% (inactive),7.61% (inactive),73.1%,80.8%,,

SMILES,viability [1],Her2 level [2],viability [3],viability [4],viability [5],differential viability (reversal) ([6]; H69AR cells + 2 uM doxorubicin),"viability [6, 9]","viability [6, 10]",inhibition [7],inhibition [8]
CC[N+](C)(C)Cc1ccccc1Br,102%,92% (inactive),102% (inactive),107% (inactive),98.8% (inactive),-4.18% (inactive),103%,98.8%,,
O=C1N[C@@H](Cc2cnc[nH]2)C(=O)N2CCC[C@@H]12,113%,97% (inactive),113% (inactive),94.9% (inactive),87.1% (inactive),-2.25% (inactive),89.3%,87.1%,,
Nc1nc(F)nc2c1ncn2[C@@H]1O[C@H](CO)[C@@H](O)[C@@H]1O,97%,104% (inactive),97% (inactive),65.7% (inactive),103% (inactive),-2.94% (inactive),106%,103%,,
CCCC(=O)Nc1ccc(NC(=O)C2CC2)cn1,108%,112% (inactive),108% (inactive),105% (inactive),102% (inactive),6.95% (inactive),95.4%,102%,-1.73% (inactive),5% (inactive)
CC(=O)Oc1cc(C(C)C)c(OCCN(C)C)cc1C,96.5%,118% (inactive),96.5% (inactive),105% (inactive),99% (inactive),1.28% (inactive),97.8%,99%,,
CCOc1ccc2nc(S(N)(=O)=O)sc2c1,127%,92% (inactive),127% (inactive),59% (inactive),67.6% (inactive),7.23% (inactive),60.4%,67.6%,,
CN1CCN(CC(=O)N2c3ccccc3C(=O)Nc3cccnc32)CC1,122%,98.5% (inactive),122% (inactive),98.8% (inactive),96.1% (inactive),6.04% (inactive),90%,96.1%,,
Cc1ccccc1-c1nc(CN2CCC(C(=O)NCCCN3CCCC3)CC2)c(C)o1,81.5%,91.5% (inactive),81.5% (inactive),63% (inactive),98.2% (inactive),8.91% (inactive),89.3%,98.2%,1.32% (inactive),0.55% (inactive)
CCSC1(SCC)N=C(N)C2(C#N)C(c3ccccc3)NC(C)=C(C)C12C#N (centres undefined),95%,85.5% (inactive),95% (inactive),81.4% (inactive),93.3% (inactive),19.2% (inactive),74.1%,93.3%,-5.07% (inactive),-2.79% (inactive)
O=C(CSc1nc(-c2ccccc2)cs1)NCc1ccco1,100%,102% (inactive),100% (inactive),103% (inactive),94.8% (inactive),1.79% (inactive),93%,94.8%,-6.08% (inactive),-9.18% (inactive)
CC1(C)CC(=O)C2=C(C1)OC(=O)C2(NC(=O)c1cccs1)C(F)(F)F (centres undefined),102%,83% (inactive),102% (inactive),88.3% (inactive),98% (inactive),3.83% (inactive),94.2%,98%,-4.05% (inactive),12.2% (inactive)
C[C@H]1C[C@H]2[C@@H]3CCC4=CC(=O)C=C[C@]4(C)[C@@]3(Cl)[C@@H](O)C[C@]2(C)[C@@]1(O)C(=O)CO,110%,112% (inactive),110% (inactive),91.4% (inactive),97.5% (inactive),-5.3% (inactive),103%,97.5%,,
C=CCn1c(SCC(=O)c2ccc(OC)cc2)nnc1C(C)NC(=O)c1cccs1 (centres undefined),102%,88.5% (inactive),102% (inactive),90.9% (inactive),87% (inactive),-5.4% (inactive),92.4%,87%,-0.26% (inactive),7.67% (inactive)
Cc1ccc(-c2noc(CCC(=O)NCCc3ccccc3Cl)n2)cc1,77.5%,90% (inactive),77.5% (inactive),103% (inactive),99.6% (inactive),12% (inactive),87.7%,99.6%,-3.29% (inactive),-5.17% (inactive)
Cc1cc(NC(=O)C2=C(O)c3ccccc3S(=O)(=O)N2C)no1,96.5%,113% (inactive),96.5% (inactive),109% (inactive),112% (inactive),16.9% (inactive),94.7%,112%,,
CCCC(=O)N1c2ccccc2NC2=C(C(=O)CCC2)C1c1ccc(F)cc1 (centres undefined),98.5%,78% (inactive),98.5% (inactive),96.9% (inactive),91.6% (inactive),-0.1% (inactive),91.7%,91.6%,-0.14% (inactive),3.81% (inactive)
Nc1ccc2cn[nH]c2c1,100%,128% (inactive),100% (inactive),82.2% (inactive),93.1% (inactive),-18.1% (inactive),111%,93.1%,,
